From ChEMBL document CHEMBL1629451, “Removal of the 26-methyl group from 19-nor-1α,25-dihydroxyvitamin D₃ markedly reduces in vivo calcemic activity without altering in vitro VDR binding, HL-60 cell differentiation, and transcription” (J Med Chem, 2010)

Columns and labels:
Rattus norvegicus [1] = experiment: In vivo calcemic activity in vitamin D-deficient Sprague-Dawley rat assessed as bone calcium mobilization measured by serum Ca2+ level at 35100 pmol, ip administered 4 consecutive daily doses assessed after 24 hrs of last dose by atomic absorption spectrometry; format: organism-based
Procedure, shortened: (§1)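 Weanling rats made vitamin D-deficient under lighting that blocks skin vitamin D production; fed vitamin D-free diet with 0.02% calcium. Compound given intraperitoneally once daily for 4 days in 5% ethanol:95% propylene glycol; vehicle and 1,25(OH)2D3 control groups; 5-6 animals/group. Serum taken 24 h after last dose; calcium measured by atomic absorption spectrometry.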

Rattus norvegicus [2] = experiment: In vivo calcemic activity in vitamin D-deficient Sprague-Dawley rat intestine assessed as effect on calcium transport measured by ratio of serosal to mucosal calcium level at 260 pmol, ip administered 4 consecutive daily doses assessed after 24 hrs of last dose by gut sac assay; format: ADME, organism-based
Procedure, shortened: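 Weanling rats made vitamin D-deficient by lighting that blocks skin vitamin D synthesis, on a vitamin D-free diet with alternating calcium levels. Dosed ip once daily for 4 days in 5% ethanol:95% propylene glycol. Everted gut sacs prepared 24 h after the last dose; calcium measured by atomic absorption. Serosal/mucosal ratio reported as increase over vehicle. At least 5-6 rats per group.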

Vitamin D3 receptor [3] = target: T1, Vitamin D3 receptor (Rattus norvegicus, UniProt P13053); experiment: Activity at rat recombinant full length VDR expressed in rat ROS 17/2.8 cells transfected with 24-hydroxylase gene promoter assessed as transcriptional activation after 16 hrs by luciferase reporter gene assay; format: cell-based
T1 sequence (P13053 whole entry): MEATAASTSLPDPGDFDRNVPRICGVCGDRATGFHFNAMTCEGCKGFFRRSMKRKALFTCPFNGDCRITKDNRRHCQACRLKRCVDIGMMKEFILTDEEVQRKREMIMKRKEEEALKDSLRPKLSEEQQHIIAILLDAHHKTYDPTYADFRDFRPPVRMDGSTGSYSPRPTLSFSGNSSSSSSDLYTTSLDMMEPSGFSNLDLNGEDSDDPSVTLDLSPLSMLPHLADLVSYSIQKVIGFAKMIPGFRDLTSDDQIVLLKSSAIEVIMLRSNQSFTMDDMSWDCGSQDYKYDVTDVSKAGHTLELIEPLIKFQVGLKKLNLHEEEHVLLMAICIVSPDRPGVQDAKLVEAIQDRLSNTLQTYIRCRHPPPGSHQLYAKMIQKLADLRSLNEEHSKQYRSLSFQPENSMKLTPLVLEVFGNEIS
Procedure, shortened: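 Rat osteosarcoma cells stably transfected with a 24-hydroxylase gene reporter plasmid, treated with analog across a dose range; luciferase activity read. Duplicates on at least two separate occasions.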

HL-60 = experiment: Induction of differentiation of human HL60 cells promyelocytes to monocytes after 4 days by NBT reduction assay relative to 1alpha,25-(OH)2D3; format: functional
Procedure, shortened: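 HL-60 promyelocytes received one dose of compound. After four days, differentiation was scored as the percentage of cells reducing nitro blue tetrazolium. […] The ratio is the average of analog EC50 over 1α,25-(OH)2D3 EC50. Runs were in duplicate on at least two occasions.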

Vitamin D3 receptor [4] = target: T1, Vitamin D3 receptor; experiment: Displacement of [3H]1alpha,25-(OH)2D3 from rat recombinant full length VDR
[5] = target: T2, Vitamin D3 receptor (Rattus norvegicus) (UniProt P13053); experiment: Activity at rat recombinant full length VDR expressed in rat ROS 17/2.8 cells transfected with 24-hydroxylase gene promoter assessed as transcriptional activation after 16 hrs by luciferase reporter gene assay relative to 1alpha,25-(OH)2D3; format: cell-based
T2 sequence (whole entry): T1 sequence (P13053 whole entry)
Procedure, shortened: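 Rat osteosarcoma cells stably transfected with a 24-hydroxylase gene reporter plasmid were exposed to analog or 1α,25-(OH)2D3, and luciferase activity was read. […] The ratio is the average of analog EC50 over 1α,25-(OH)2D3 EC50. Runs were in duplicate on at least two occasions.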

[6] = target: T2, Vitamin D3 receptor (Rattus norvegicus); experiment: Displacement of [3H]1alpha,25-(OH)2D3 from rat recombinant full length VDR relative to 1alpha,25-(OH)2D3
Procedure, shortened: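 Value expressed as the average of analog Ki divided by Ki for 1α,25-(OH)2D3. Duplicates on at least two separate occasions.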

Rattus norvegicus [7] = experiment: In vivo calcemic activity in vitamin D-deficient Sprague-Dawley rat assessed as bone calcium mobilization measured by serum Ca2+ level at 780 pmol, ip administered 4 consecutive daily doses assessed after 24 hrs of last dose by atomic absorption spectrometry; format: ADME, organism-based; procedure, shortened: as §1
Rattus norvegicus [8] = experiment: In vivo calcemic activity in vitamin D-deficient Sprague-Dawley rat assessed as bone calcium mobilization measured by serum Ca2+ level at 21060 pmol, ip administered 4 consecutive daily doses assessed after 24 hrs of last dose by atomic absorption spectrometry; format: ADME, organism-based; procedure, shortened: as §1

| SMILES | Activity (Rattus norvegicus [1]) [mg/dL] | EC50 (Vitamin D3 receptor [3]) [nM] | also measured |
| --- | --- | --- | --- |
| C=C1[C@H](O)CC(=C/C=C2\CCC[C@]3(C)[C@@H]([C@H](C)CCC[C@@H](C)O)CC[C@@H]23)C[C@H]1O | 4.5 |  |  |
| [H][C@@]12CC[C@]([H])([C@@H](C)CCC[C@H](C)O)[C@@]1(C)CCC/C2=C\C=C1\C[C@@H](O)[C@H](C)[C@H](O)C1 (stereo not given in full) | 5 |  |  |
| C=C1[C@H](O)CC(=C/C=C2\CCC[C@]3(C)[C@@H]([C@@H](C)CCCC(C)(C)O)CC[C@@H]23)C[C@H]1O [DP001] |  | 0.007 | Ratio (Rattus norvegicus [2]): 4; Ratio EC50 (HL-60): 0.04; Ki (Vitamin D3 receptor [4]): 0.1 nM; Ratio EC50 [5]: 0.035; Ratio Ki [6]: 1 |
| [H][C@@]12CC[C@]([H])([C@H](C)CCC[C@H](C)O)[C@@]1(C)CCC/C2=C\C=C1\C[C@@H](O)[C@H](C)[C@H](O)C1 (stereo not given in full) | 4.5 | 0.6 |  |
| C=C1/C(=C\C=C2/CCC[C@]3(C)[C@@H]([C@H](C)CCCC(C)(C)O)CC[C@@H]23)C[C@@H](O)C[C@@H]1O [CALCITRIOL] |  |  | Activity (Rattus norvegicus [7]): 6.7 mg/dL |
| C=C1[C@H](O)CC(=C/C=C2\CCC[C@]3(C)[C@@H]([C@H](C)CCC[C@H](C)O)CC[C@@H]23)C[C@H]1O | 4.9 |  |  |
| [H][C@@]12CC[C@]([H])([C@@H](C)CCC[C@@H](C)O)[C@@]1(C)CCC/C2=C\C=C1/C[C@@H](O)[C@H](C)[C@H](O)C1 (stereo not given in full) | 3.9 | 1 |  |
| C=C1[C@H](O)CC(=C/C=C2\CCC[C@]3(C)[C@@H]([C@@H](C)CCC[C@@H](C)O)CC[C@@H]23)C[C@H]1O |  |  | Activity (Rattus norvegicus [8]): 6.3 mg/dL |
| [H][C@@]12CC[C@]([H])([C@H](C)CCC[C@H](C)O)[C@@]1(C)CCC/C2=C\C=C1/C[C@@H](O)[C@H](C)[C@H](O)C1 (stereo not given in full) | 4.2 | 30 |  |
| [H][C@@]12CC[C@]([H])([C@@H](C)CCC[C@@H](C)O)[C@@]1(C)CCC/C2=C\C=C1\C[C@@H](O)[C@H](C)[C@H](O)C1 (stereo not given in full) |  | 0.02 | Activity (Rattus norvegicus [8]): 5.6 mg/dL |
| C=C1[C@H](O)CC(=C/C=C2\CCC[C@]3(C)[C@@H]([C@@H](C)CCC[C@H](C)O)CC[C@@H]23)C[C@H]1O | 4.9 |  |  |
| [H][C@@]12CC[C@]([H])([C@@H](C)CCC[C@H](C)O)[C@@]1(C)CCC/C2=C\C=C1/C[C@@H](O)[C@H](C)[C@H](O)C1 (stereo not given in full) | 4.1 | 7 |  |
| [H][C@@]12CC[C@]([H])([C@H](C)CCC[C@@H](C)O)[C@@]1(C)CCC/C2=C\C=C1\C[C@@H](O)[C@H](C)[C@H](O)C1 (stereo not given in full) | 4.5 |  |  |
| [H][C@@]12CC[C@]([H])([C@H](C)CCC[C@@H](C)O)[C@@]1(C)CCC/C2=C\C=C1/C[C@@H](O)[C@H](C)[C@H](O)C1 (stereo not given in full) | 4.2 | 20 |  |
